Results reported in ChEMBL document CHEMBL2417545, “6-methoxy-7-benzofuranoxy and 6-methoxy-7-indolyloxy analogues of 2-[2-(2,6-Dimethoxyphenoxy)ethyl]aminomethyl-1,4-benzodioxane (WB4101):1 discovery of a potent and selective α1D-adrenoceptor antagonist” (J Med Chem, 2013).
pKi: −log10 of the molar value.

Assays:
Cavia porcellus = organism: Cavia porcellus; experiment: Inverse agonist activity at alpha-1 receptor in guinea pig thoracic aorta assessed as inhibition of calcium-induced increase in resting tension at 10 nM relative to control; type: tissue-based
Procedure, shortened: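 Guinea pig thoracic aortic strips in Krebs at 37 °C, equilibrated 1 h at 1 g tension, then given (−)-noradrenaline 1 μM. Internal Ca²⁺ stores were depleted by repeated agonist in Ca²⁺-free Krebs with 0.1 mM EDTA. After 30 min with antagonist at 10 nM, 1.8 mM Ca²⁺ was added. Read-out: % decrease of Ca²⁺-induced increase in resting tension versus no-agent reference.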

[1] = target: T1, Alpha-1D adrenergic receptor (Rattus norvegicus, UniProt P23944); experiment: Antagonist activity at alpha-1D adrenoreceptor in Sprague-Dawley rat thoracic aorta assessed as inhibition of noradrenaline-induced tissue contraction after 30 mins by Schild plot analysis; settings: read-out: pA2 (converted)
T1 sequence (P23944 whole entry): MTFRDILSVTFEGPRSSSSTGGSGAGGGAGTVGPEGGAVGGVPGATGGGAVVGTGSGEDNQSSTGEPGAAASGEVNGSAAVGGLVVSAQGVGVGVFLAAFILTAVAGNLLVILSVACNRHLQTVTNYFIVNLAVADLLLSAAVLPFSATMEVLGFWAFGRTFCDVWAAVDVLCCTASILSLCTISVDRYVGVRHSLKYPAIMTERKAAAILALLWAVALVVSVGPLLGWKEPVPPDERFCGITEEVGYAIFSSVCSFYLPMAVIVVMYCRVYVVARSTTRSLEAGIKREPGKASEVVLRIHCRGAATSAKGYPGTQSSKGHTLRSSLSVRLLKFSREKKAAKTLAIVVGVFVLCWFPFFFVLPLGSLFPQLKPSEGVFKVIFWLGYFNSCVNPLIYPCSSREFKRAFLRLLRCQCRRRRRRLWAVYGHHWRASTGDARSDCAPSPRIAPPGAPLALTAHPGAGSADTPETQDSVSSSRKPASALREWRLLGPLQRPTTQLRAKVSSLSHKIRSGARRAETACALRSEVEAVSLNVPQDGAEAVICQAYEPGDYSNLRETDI
Procedure, shortened: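 Endothelium-denuded helicoid aortic strips, about 1.5 cm, with denudation confirmed by absent acetylcholine relaxation. Strips were equilibrated ≥1 h at 1 g tension and cumulative (−)-noradrenaline curves recorded, the first two discarded and the third taken as control; a fourth followed 30 min antagonist equilibration. pA₂ from Schild plot, 3−5 repeats per concentration.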

[2] = target: T2, Alpha-1A adrenergic receptor (Rattus norvegicus, UniProt P43140); experiment: Antagonist activity at alpha-1A adrenoreceptor in Sprague-Dawley rat prostatic vas deferens assessed as inhibition of noradrenaline-induced tissue contraction after 30 mins by Schild plot analysis; settings: read-out: pA2 (converted)
T2 sequence (P43140 whole entry): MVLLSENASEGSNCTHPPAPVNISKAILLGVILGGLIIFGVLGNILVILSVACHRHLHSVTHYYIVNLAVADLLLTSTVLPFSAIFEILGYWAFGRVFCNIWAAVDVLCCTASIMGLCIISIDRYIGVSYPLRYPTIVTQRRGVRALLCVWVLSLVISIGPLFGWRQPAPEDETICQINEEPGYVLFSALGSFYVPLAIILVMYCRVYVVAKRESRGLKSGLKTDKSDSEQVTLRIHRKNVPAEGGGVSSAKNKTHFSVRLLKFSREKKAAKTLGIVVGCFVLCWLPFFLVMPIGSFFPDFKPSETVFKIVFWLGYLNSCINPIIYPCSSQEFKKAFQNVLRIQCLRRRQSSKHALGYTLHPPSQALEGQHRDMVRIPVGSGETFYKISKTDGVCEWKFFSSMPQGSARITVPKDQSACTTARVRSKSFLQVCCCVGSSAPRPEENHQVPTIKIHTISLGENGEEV
Procedure, shortened: (§1)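 Cumulative isotonic (−)-noradrenaline curves were run at 30 min intervals, the first discarded and the second taken as control, then a third after 30 min with antagonist. pA₂ from Schild plot, at least three antagonist concentrations, each tested 3−5 times.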

[3] = target: T2, Alpha-1A adrenergic receptor; experiment: Antagonist activity at alpha-1A adrenoreceptor in Sprague-Dawley rat prostate assessed as inhibition of noradrenaline-induced tissue contraction after 30 mins by Schild plot analysis; design: species or system Prostate gland; settings: read-out: pA2 (converted)
Procedure, shortened: as §1, with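 “Isolated prostatic portion of vas deferens from 200−250 g rats, in gassed (95% O₂/5% CO₂) physiological salt solution at pH 7.4 with desipramine 0.01 μM. Cumulative” for “Cumulative”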

[4] = target: T3, Alpha-1D adrenergic receptor (Homo sapiens, UniProt P25100); experiment: Displacement of [3H]prazosin from human alpha-1D adrenoreceptor expressed in CHO cells after 30 mins; type: cell-based
T3 sequence (P25100 whole entry): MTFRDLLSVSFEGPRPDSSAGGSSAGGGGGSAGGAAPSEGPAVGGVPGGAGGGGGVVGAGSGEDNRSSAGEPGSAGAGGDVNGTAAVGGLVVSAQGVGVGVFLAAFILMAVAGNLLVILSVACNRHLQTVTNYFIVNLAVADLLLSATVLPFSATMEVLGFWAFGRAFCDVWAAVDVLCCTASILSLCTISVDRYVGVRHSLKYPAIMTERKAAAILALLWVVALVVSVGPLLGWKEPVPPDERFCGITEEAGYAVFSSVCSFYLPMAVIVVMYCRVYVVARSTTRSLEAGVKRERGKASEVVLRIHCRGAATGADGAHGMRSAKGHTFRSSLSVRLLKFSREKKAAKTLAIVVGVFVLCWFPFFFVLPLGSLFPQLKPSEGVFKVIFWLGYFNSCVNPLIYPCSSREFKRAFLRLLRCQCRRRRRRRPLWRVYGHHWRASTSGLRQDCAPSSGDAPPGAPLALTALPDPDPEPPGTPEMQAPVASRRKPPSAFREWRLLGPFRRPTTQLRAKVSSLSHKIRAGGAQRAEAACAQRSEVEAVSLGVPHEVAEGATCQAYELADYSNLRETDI
Procedure, shortened: (§2)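 Membranes from CHO cells expressing each α₁-AR subtype, incubated 30 min at 25 °C in 50 mM Tris HCl pH 7.7 with 10 μM pargyline and 0.1% ascorbic acid, plus 0.5 nM [³H]prazosin and varying test compound concentrations. Nonspecific binding was defined with 1 μM prazosin.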

[5] = target: T4, Alpha-1A adrenergic receptor (Homo sapiens, UniProt P35348); experiment: Displacement of [3H]prazosin from human alpha-1A adrenoreceptor expressed in CHO cells after 30 mins; type: cell-based; procedure, shortened: as §2
T4 sequence (P35348 whole entry): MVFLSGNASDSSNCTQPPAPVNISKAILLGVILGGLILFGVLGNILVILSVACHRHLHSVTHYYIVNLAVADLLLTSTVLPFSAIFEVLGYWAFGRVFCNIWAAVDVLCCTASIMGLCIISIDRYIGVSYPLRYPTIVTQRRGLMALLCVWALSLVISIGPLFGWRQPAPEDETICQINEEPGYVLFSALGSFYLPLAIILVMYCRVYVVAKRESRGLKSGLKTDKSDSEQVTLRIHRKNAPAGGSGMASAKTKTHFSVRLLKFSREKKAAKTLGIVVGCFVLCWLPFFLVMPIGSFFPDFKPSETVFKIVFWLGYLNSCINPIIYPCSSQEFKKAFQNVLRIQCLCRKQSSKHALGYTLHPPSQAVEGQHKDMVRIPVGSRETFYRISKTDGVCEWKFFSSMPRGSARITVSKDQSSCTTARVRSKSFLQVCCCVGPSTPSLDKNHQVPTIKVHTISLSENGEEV

## COc1ccc2c(c1OCCNC[C@H]1COc3ccccc3O1)NCC2.Cl.Cl
Cavia porcellus
  inhibition: 100%
[1]
  Kb: 2.4 nM
[2]
  Kb: 9.33 nM
[3]
  Kb: 3.63 nM
[4]
  pKi: 7.89
[5]
  pKi: 8.42

## COc1ccc2c(c1OCCNC[C@H]1COc3ccccc3O1)OCC2.Cl
Cavia porcellus
  inhibition: 0%
[1]
  Kb: 0.263 nM
[2]
  Kb: 33.9 nM
[3]
  Kb: 13.2 nM
[4]
  pKi: 8.65
[5]
  pKi: 8.70

## COc1ccc2ccoc2c1OCCNC[C@H]1COc2ccccc2O1.Cl
Cavia porcellus
  inhibition: 0%
[1]
  Kb: 0.977 nM
[2]
  Kb: 5.5 nM
[3]
  Kb: 1.95 nM
[4]
  pKi: 8.72
[5]
  pKi: 9.31

## COc1ccc2cc[nH]c2c1OCCNC[C@H]1COc2ccccc2O1
Cavia porcellus
  inhibition: 25%
[1]
  Kb: 3.02 nM
[2]
  Kb: 4.9 nM
[3]
  Kb: 13.2 nM
[4]
  pKi: 6.20
[5]
  pKi: 6.75
